Measured values published in ChEMBL document CHEMBL1139213, “Antimicrobial arylcoumarins from Asphodelus microcarpus” (2007).
Values after ≈ are worked out from the molar mass of the structure shown.

Columns and labels:
Format in all cases: functional
Pseudomonas aeruginosa = experiment: Antibacterial activity against Pseudomonas aeruginosa IAM1058
In short: (§1)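 Broth microdilution MIC. Bacteria grown 16 h on BHI agar, suspended in MH broth at about (3-6) × 10^6 cfu/mL. Test materials applied at 20–100 mg/mL (as stated, before dilution), serially 2-fold diluted, then mixed with the bacterial suspension. Incubated 24 h at 37°C before MIC read-out. Positive controls: ampicillin for S. aureus and E. coli, penicillin G for P. aeruginosa.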

Candida albicans = experiment: Antifungal activity against Candida albicans IAM1099
Escherichia coli = experiment: Antibacterial activity against Escherichia coli IAM1257; in short: as §1
Staphylococcus aureus = experiment: Antibacterial activity against Staphylococcus aureus IAM1011; in short: as §1
Botrytis cinerea = experiment: Antifungal activity against Botrytis cinerea IAM1069

Row | Molecule | MIC (Pseudomonas aeruginosa) [µg/mL] | MIC (Candida albicans) [µg/mL] | MIC (Escherichia coli) [µg/mL] | MIC (Staphylococcus aureus) [µg/mL] | MIC (Botrytis cinerea) [µg/mL] | Activity (Botrytis cinerea) [µg/mL]
1 | O=c1oc2cc(O)ccc2c(O)c1-c1ccc(O[C@@H]2O[C@H](CO)[C@@H](O)[C@H](O)[C@H]2O)cc1O | 256 (≈ 571 µM) | 512 (≈ 1140 µM) | 128 (≈ 285 µM) | 128 (≈ 285 µM) | 1020 (≈ 2280 µM) | –
2 | CC1(C)S[C@@H]2[C@H](NC(=O)[C@H](N)c3ccccc3)C(=O)N2[C@H]1C(=O)O [AMPICILLIN] | – | – | 1 (≈ 2.86 µM) | < 0.5 | – | –
3 | O=c1oc2cc(O)ccc2c(O)c1-c1ccc(O)cc1O [ASPHODELIN A] | 8 (≈ 27.9 µM) | 64 (≈ 224 µM) | 4 (≈ 14 µM) | 16 (≈ 55.9 µM) | 128 (≈ 447 µM) | –
4 | CC1(C)S[C@@H]2[C@H](NC(=O)Cc3ccccc3)C(=O)N2[C@H]1C(=O)O [PENICILLIN G] | 1 (≈ 2.99 µM) | – | – | – | – | –
5 | NYSTATIN | – | < 0.5 | – | – | – | < 0.5
